Assay [1] addresses Glutamate NMDA receptor (Rattus norvegicus) (UniProt P35439+Q00959+Q00960+Q00961+Q62645+Q8VHN2+Q9R1M7). In words: Displacement of [3H]TCP from rat brain NMDA receptor at 1 uM. The essentials:
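Rat brain membrane suspensions; competition for the PCP site of the NMDA receptor with [3H]TCP as radioligand. Test ligand at 1.0 μM, read-out as percent inhibition of [3H]TCP binding. Values are the mean of two experiments.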

For the next assay, the target named is Glutamate NMDA receptor. The experiment in a line: Displacement of [3H]TCP from rat brain NMDA receptor. In outline:
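Rat brain membrane suspensions, PCP site of NMDA receptor; [3H]TCP as radioligand. Ligands first screened at 1.0 μM for inhibition of [3H]TCP binding. Ki determined, also with [3H]TCP, usually when inhibition at 1.0 μM reached 80% or more. Values are the mean from two experiments.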

The structures appear in SMILES notation.

Experimental findings from ChEMBL document CHEMBL3351730, “New N-aryl-N'-(3-(substituted)phenyl)-N'-methylguanidines as leads to potential PET radioligands for imaging the open NMDA receptor” (Bioorg Med Chem Lett, 2015) are described below.

On to `CSc1cccc(N(C)C(=N)Nc2ccc(Br)c3ccncc23)c1`, for which the inhibition in assay [1] came out at 14.4%.

Take `Cc1cc(N(C)C(=N)Nc2cccc3ccccc23)ccc1F`: the inhibition in assay [1] was 46.5%.

Turning to `CN(C(=N)Nc1cccc2ccccc12)c1cccc(SCCF)c1`, in assay [1], the inhibition was determined as 76.7%.

Take `CN(C(=N)Nc1cccc2ccccc12)c1cccc(Cl)c1F`: the inhibition in assay [1] amounted to 84%.

With `CSc1cccc(N(C)C(=N)Nc2ccc(Cl)c3ncccc23)c1`, in assay [1], the inhibition was found to be 8.6%.

With `CN(C)c1cccc(N(C)C(=N)Nc2cccc3ccccc23)c1`, the inhibition in assay [1] stood at 94.6%. The molecule further returned a Ki at Glutamate NMDA receptor of 36.7 nM.

Consider `CN(C(=N)Nc1cccc2ccccc12)c1ccc(F)c(C#N)c1`, for which, in assay [1], the inhibition worked out at 62.1%.

As to `CSc1cccc(N(C)C(=N)Nc2ccc(Br)cc2Br)c1`, the inhibition in assay [1] stood at 69.7%.

Turning to `CN(C(=N)Nc1cccc2ccccc12)c1cccc(C#N)c1`, the inhibition in assay [1] is 62.9%.

As for `CSc1cccc(N(C)C(=N)Nc2cccc3cnccc23)c1`, the inhibition in assay [1] was determined as 91.2%. Also, at Glutamate NMDA receptor, affinity was put at a Ki of 110 nM.

For the molecule `C#Cc1cccc(N(C)C(=N)Nc2cccc3ccccc23)c1`, the inhibition in assay [1] worked out at 74.3%.

As for `CN(C(=N)Nc1cccc2ccccc12)c1cccc(O)c1`, the inhibition in assay [1] turned out to be 11.9%.

Turning to `CN(C(=N)Nc1cccc2ccccc12)c1cccc(SC(F)(F)F)c1`, the inhibition in assay [1] is 80%. Besides, the Ki on Glutamate NMDA receptor was 447 nM.

On to `CN(C(=N)Nc1cccc2ccccc12)c1cccc(CO)c1`, for which, in assay [1], the inhibition was 20%.

As for `CN(C(=N)Nc1cccc2ccccc12)c1cccc(OC(F)(F)F)c1`, the inhibition in assay [1] came out at 79.2%.

With `CSc1cccc(N(C)C(=N)Nc2cnccc2Br)c1`, the inhibition in assay [1] was 23.7%.

In the case of `CSc1cccc(N(C)C(=N)Nc2ccc3ccccc3c2)c1`, in assay [1], the inhibition was 3.4%.

As to `CSc1cccc(N(C)C(=N)Nc2nccc3ccccc23)c1`, the inhibition in assay [1] came out at 25.3%.

`CSc1cccc(N(C)C(=N)Nc2cccc3ccncc23)c1`: the inhibition in assay [1] came out at 73.8%.

Regarding `CN(C(=N)Nc1cccc2ccccc12)c1cccc(I)c1`, the inhibition in assay [1] came to 106%. This molecule returned a Ki at Glutamate NMDA receptor of 31.9 nM.

With `CN(C(=N)Nc1cccc2ccccc12)c1cccc(Cc2ccccc2)c1`, the inhibition in assay [1] is 16.2%.

In the case of `C=Cc1cccc(N(C)C(=N)Nc2cccc3ccccc23)c1`, the inhibition in assay [1] was 73.9%.

On to `CSc1cccc(N(C)C(=N)Nc2cccc3ccccc23)c1`, for which the inhibition in assay [1] worked out at 93.1%. On Glutamate NMDA receptor, the Ki worked out at 39.8 nM.

As to `CN(C(=N)Nc1cccc2ccccc12)c1cccc(Br)c1`, the inhibition in assay [1] came out at 104%. The molecule also returned a Ki at Glutamate NMDA receptor of 53.7 nM.

Regarding `CN(C(=N)Nc1cccc2ccccc12)c1ccc(F)c(Cl)c1`, the inhibition in assay [1] came to 65.8%.

Take `CN(C(=N)Nc1cccc2ccccc12)c1cccc(Oc2ccccc2)c1`: in assay [1], the inhibition was 30%.

As to `CN(C(=N)Nc1cccc2ccccc12)c1cccc(Cl)c1`, in assay [1], the inhibition turned out to be 69.2%.

For `CN(C(=N)Nc1cccc2ccccc12)c1cccc(OCc2ccccc2)c1`, the inhibition in assay [1] is -2.5%.

Turning to `CN(C(=N)Nc1cccc2ccccc12)c1cccc(F)c1`, in assay [1], the inhibition stood at 36.9%.

As for `C=CSc1cccc(N(C)C(=N)Nc2cccc3ccccc23)c1`, in assay [1], the inhibition stood at 88.4%.

On to `CN(C(=N)Nc1cccc2ccccc12)c1cc(F)cc(Cl)c1`, for which the inhibition in assay [1] worked out at 86.8%. Besides, at Glutamate NMDA receptor, the Ki was 78.4 nM.

For `CSc1cccc(N(C)C(=N)Nc2cccc3cccnc23)c1`, in assay [1], the inhibition came to 72.2%.

Turning to `CN(C(=N)Nc1cccc2ccccc12)c1c(F)ccc(Cl)c1F`, in assay [1], the inhibition came to 37.6%.

With `CN(C(=N)Nc1cccc2ccccc12)c1cccc(OC(F)F)c1`, the inhibition in assay [1] came out at 66.4%.

`COc1cc(F)cc(N(C)C(=N)Nc2cccc3ccccc23)c1`: the inhibition in assay [1] stood at 32.9%.

Turning to `CN(C(=N)Nc1cccc2ccccc12)c1ccc(F)c([N+](=O)[O-])c1`, the inhibition in assay [1] amounted to 0.7%.

On to `CN(C(=N)Nc1cccc2ccccc12)c1cccc(C(F)(F)F)c1`, for which, in assay [1], the inhibition came out at 107%. This molecule also had an inhibition constant (Ki) at Glutamate NMDA receptor of 18.3 nM.

`CSc1cccc(N(C)C(=N)Nc2cccc3c(Cl)nccc23)c1`: the inhibition in assay [1] is 91.7%. Besides, the inhibitory constant (Ki) at Glutamate NMDA receptor came to 540 nM.

`CN(C(=N)Nc1cccc2ccccc12)c1ccc(F)c(Br)c1`: in assay [1], the inhibition is 56.5%.

In the case of `CSc1cccc(N(C)C(=N)Nc2cncc3ccccc23)c1`, the inhibition in assay [1] is 80.7%. Besides, the Ki on Glutamate NMDA receptor was greater than 1000 nM.

Take `CN(C(=N)Nc1cccc2ccccc12)c1cc(Br)ccc1F`: the inhibition in assay [1] was found to be 13.8%.

On to `CC(=O)c1cccc(N(C)C(=N)Nc2cccc3ccccc23)c1`, for which, in assay [1], the inhibition turned out to be 82.3%. The molecule also showed an inhibitory constant (Ki) on Glutamate NMDA receptor of 152 nM.

`CN(C(=N)Nc1cccc2ccccc12)c1ccc2ccccc2c1`: the inhibition in assay [1] amounted to 55%.
